Experimental data from ChEMBL document CHEMBL1629636, “In vitro susceptibility of Borrelia spielmanii to antimicrobial agents commonly used for treatment of Lyme disease” (2009).
Values after ≈ are worked out from the molar mass of the structure shown.

Columns and labels:
Assay type in all cases: functional
[1] = Antimicrobial activity against Borrelia spielmanii A14S after 72 hrs by colorimetric assay; settings: Borreliella spielmanii
How it was run: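 Low-passage isolates (10 to 20 passages) grown in BSK medium were tested in microtiter trays precoated with lyophilized antimicrobials. MIC was read colorimetrically after 72 h. Independent experiments were run on three different days, and the MIC reported is the median of the three.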

Borrelia spielmanii [2] = test: Antimicrobial activity against Borrelia spielmanii isolate PJes after 72 hrs by colorimetric assay; settings: Borreliella spielmanii
How it was run: (§1)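 Tested in microtiter trays preloaded with lyophilized antibiotics; clinical isolates were low-passage (10 to 20 passages). MIC was read by colorimetric assay after 72 h. MBC was defined as 100% killing in liquid medium at 72 h: aliquots from vials showing no growth were diluted 1:1,000 in BSK and checked for regrowth after 3 weeks of subculture. Values are medians of three independent experiments on separate days.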

Borrelia spielmanii [3] = test: Antimicrobial activity against Borrelia spielmanii isolate PHap after 72 hrs by colorimetric assay; settings: Borreliella spielmanii; how it was run: as §1
Borrelia garinii [4] = test: Antimicrobial activity against Borrelia garinii isolate PSth after 72 hrs by colorimetric assay; settings: Borreliella garinii; how it was run: as §1
Borrelia afzelii [5] = test: Antimicrobial activity against Borrelia afzelii isolate G1039 after 72 hrs by colorimetric assay; settings: Borreliella afzelii, isolate G1039, 72 h; how it was run: as §1
Borrelia spielmanii [6] = test: Antimicrobial activity against Borrelia spielmanii isolate PMew after 72 hrs by colorimetric assay; settings: Borreliella spielmanii; how it was run: as §1
Borrelia spielmanii [7] = test: Antimicrobial activity against Borrelia spielmanii isolate PAnz after 72 hrs by colorimetric assay; settings: Borreliella spielmanii; how it was run: as §1
Borrelia spielmanii [8] = test: Antimicrobial activity against Borrelia spielmanii isolate PMai after 72 hrs by colorimetric assay; settings: Borreliella spielmanii; how it was run: as §1
Borrelia garinii [9] = test: Antimicrobial activity against Borrelia garinii isolate M2094 after 72 hrs by colorimetric assay; settings: Borreliella garinii, isolate M2094, 72 h; how it was run: as §1
Borrelia garinii [10] = test: Antimicrobial activity against Borrelia garinii isolate G1 after 72 hrs by colorimetric assay; settings: Borreliella garinii, isolate G1, 72 h; how it was run: as §1
Borrelia spielmanii [11] = test: Antimicrobial activity against Borrelia spielmanii isolate PC-Eq17 after 72 hrs by colorimetric assay; settings: Borreliella spielmanii, isolate PC-Eq17, 72 h; how it was run: as §1
Borrelia afzelii [12] = test: Antimicrobial activity against Borrelia afzelii isolate G600 after 72 hrs by colorimetric assay; settings: Borreliella afzelii, isolate G600, 72 h; how it was run: as §1
Borrelia spielmanii [13] = test: Antimicrobial activity against Borrelia spielmanii isolate TIsar2 after 72 hrs by colorimetric assay; settings: Borreliella spielmanii, isolate TIsar2, 72 h; how it was run: as §1
Borrelia spielmanii [14] = test: Antimicrobial activity against Borrelia spielmanii isolate PSig2 after 72 hrs by colorimetric assay; settings: Borreliella spielmanii, isolate PSig2, 72 h; how it was run: as §1
Borrelia spielmanii [15] = test: Antimicrobial activity against Borrelia spielmanii isolate TIsar3 after 72 hrs by colorimetric assay; settings: Borreliella spielmanii, isolate TIsar3, 72 h; how it was run: as §1
Borrelia burgdorferi = test: Antimicrobial activity against Borrelia burgdorferi isolate LW2 after 72 hrs by colorimetric assay; settings: Borreliella burgdorferi, isolate LW2, 72 h; how it was run: as §1
[16] = Antimicrobial activity against Borrelia burgdorferi B31 after 72 hrs by colorimetric assay; settings: Borreliella burgdorferi; how it was run: as §1
Borrelia afzelii [17] = test: Antimicrobial activity against Borrelia afzelii isolate FEM1 after 72 hrs by colorimetric assay; settings: Borreliella afzelii, isolate FEM1, 72 h; how it was run: as §1
Borrelia = test: Antimicrobial activity against Borrelia clinical isolate after 72 hrs by colorimetric assay; settings: for MIC90: Borrelia, 72 h; how it was run: as §1
Staphylococcus aureus = test: Antimicrobial activity against Staphylococcus aureus ATCC 29213 after 72 hrs by colorimetric assay; settings: ATCC 29213, 72 h
How it was run: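 Quality-control MIC followed the CLSI method with two changes: BSK medium was used, and the antibiotic-medium preparation was preincubated for 48 h before testing. Tests were run on three different days, and the MIC reported is the median of the three.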

SMILES | MBC [1] [µg/mL] | MIC [1] [µg/mL] | MBC (Borrelia spielmanii [2]) [µg/mL] | MIC (Borrelia spielmanii [2]) [µg/mL] | MBC (Borrelia spielmanii [3]) [µg/mL] | MIC (Borrelia spielmanii [3]) [µg/mL] | MBC (Borrelia garinii [4]) [µg/mL] | MIC (Borrelia garinii [4]) [µg/mL] | MBC (Borrelia afzelii [5]) [µg/mL] | MIC (Borrelia afzelii [5]) [µg/mL] | MBC (Borrelia spielmanii [6]) [µg/mL] | MIC (Borrelia spielmanii [6]) [µg/mL] | MBC (Borrelia spielmanii [7]) [µg/mL] | MIC (Borrelia spielmanii [7]) [µg/mL] | MBC (Borrelia spielmanii [8]) [µg/mL] | MIC (Borrelia spielmanii [8]) [µg/mL] | MBC (Borrelia garinii [9]) [µg/mL] | MIC (Borrelia garinii [9]) [µg/mL] | MBC (Borrelia garinii [10]) [µg/mL] | MIC (Borrelia garinii [10]) [µg/mL] | other results
CC[C@H]1OC(=O)[C@H](C)[C@@H](O[C@H]2C[C@@](C)(OC)[C@@H](O)[C@H](C)O2)[C@H](C)[C@@H](O[C@@H]2O[C@H](C)C[C@H](N(C)C)[C@H]2O)[C@](C)(OC)C[C@@H](C)C(=O)[C@H](C)[C@@H](O)[C@]1(C)O [CLARITHROMYCIN] | 1 (≈ 1.34 µM) | 0.0039 (≈ 0.00521 µM) | 0.5 (≈ 0.668 µM) | 0.0039 (≈ 0.00521 µM) | 0.5 (≈ 0.668 µM) | 0.0019 (≈ 0.00254 µM) | 2 (≈ 2.67 µM) | 0.0079 (≈ 0.0106 µM) | 1 (≈ 1.34 µM) | 0.0039 (≈ 0.00521 µM) | 1 (≈ 1.34 µM) | 0.0079 (≈ 0.0106 µM) | 1 (≈ 1.34 µM) | 0.0019 (≈ 0.00254 µM) | 0.5 (≈ 0.668 µM) | 0.0019 (≈ 0.00254 µM) | 1 (≈ 1.34 µM) | 0.0039 (≈ 0.00521 µM) | 1 (≈ 1.34 µM) | 0.0019 (≈ 0.00254 µM) | MBC (Borrelia spielmanii [11]): 1 µg/mL (≈ 1.34 µM); MIC (Borrelia spielmanii [11]): 0.0019 µg/mL (≈ 0.00254 µM); MBC (Borrelia afzelii [12]): 0.5 µg/mL (≈ 0.668 µM); MIC (Borrelia afzelii [12]): 0.0079 µg/mL (≈ 0.0106 µM); MBC (Borrelia spielmanii [13]): 0.5 µg/mL (≈ 0.668 µM); MIC (Borrelia spielmanii [13]): 0.0079 µg/mL (≈ 0.0106 µM); MBC (Borrelia spielmanii [14]): 1 µg/mL (≈ 1.34 µM); MIC (Borrelia spielmanii [14]): 0.0019 µg/mL (≈ 0.00254 µM); MBC (Borrelia spielmanii [15]): 1 µg/mL (≈ 1.34 µM); MIC (Borrelia spielmanii [15]): 0.0079 µg/mL (≈ 0.0106 µM); MBC (Borrelia burgdorferi): 4 µg/mL (≈ 5.35 µM); MIC (Borrelia burgdorferi): 0.0039 µg/mL (≈ 0.00521 µM); MBC [16]: 2 µg/mL (≈ 2.67 µM); MIC [16]: 0.0079 µg/mL (≈ 0.0106 µM); MBC (Borrelia afzelii [17]): 1 µg/mL (≈ 1.34 µM); MIC (Borrelia afzelii [17]): 0.0039 µg/mL (≈ 0.00521 µM); MBC90 (Borrelia): 1 µg/mL (≈ 1.34 µM); MIC90 (Borrelia): 0.0079 µg/mL (≈ 0.0106 µM); MIC (Staphylococcus aureus): 0.063 µg/mL (≈ 0.0842 µM)
C[C@H]1c2cccc(O)c2C(=O)C2=C(O)[C@]3(O)C(=O)C(C(N)=O)=C(O)[C@@H](N(C)C)[C@@H]3[C@@H](O)[C@@H]21.O [DOXYCYCLINE] | 16 | 0.125 | 8 | 0.125 | 16 | 0.0625 | 32 | 0.25 | 4 | 0.125 | 16 | 0.5 | 8 | 0.0625 | 8 | 0.125 | 16 | 0.25 | 16 | 0.125 | MBC (Borrelia spielmanii [11]): 16 µg/mL; MIC (Borrelia spielmanii [11]): 0.125 µg/mL; MBC (Borrelia afzelii [12]): 2 µg/mL; MIC (Borrelia afzelii [12]): 0.25 µg/mL; MBC (Borrelia spielmanii [13]): 16 µg/mL; MIC (Borrelia spielmanii [13]): 0.25 µg/mL; MBC (Borrelia spielmanii [14]): 8 µg/mL; MIC (Borrelia spielmanii [14]): 0.125 µg/mL; MBC (Borrelia spielmanii [15]): 8 µg/mL; MIC (Borrelia spielmanii [15]): 0.125 µg/mL; MBC (Borrelia burgdorferi): 32 µg/mL; MIC (Borrelia burgdorferi): 0.125 µg/mL; MBC [16]: 16 µg/mL; MIC [16]: 0.25 µg/mL; MBC (Borrelia afzelii [17]): 4 µg/mL; MIC (Borrelia afzelii [17]): 0.125 µg/mL; MBC90 (Borrelia): 16 µg/mL; MIC90 (Borrelia): 0.25 µg/mL; MIC (Staphylococcus aureus): 0.25 µg/mL
CC[C@H]1OC(=O)[C@H](C)[C@@H](O[C@H]2C[C@@](C)(OC)[C@@H](O)[C@H](C)O2)[C@H](C)[C@@H](O[C@@H]2O[C@H](C)C[C@H](N(C)C)[C@H]2O)[C@](C)(O)C[C@@H](C)C(=O)[C@H](C)[C@@H](O)[C@]1(C)O [ERYTHROMYCIN] | 2 (≈ 2.73 µM) | 0.0156 (≈ 0.0213 µM) | 1 (≈ 1.36 µM) | 0.0156 (≈ 0.0213 µM) | 2 (≈ 2.73 µM) | 0.0079 (≈ 0.0108 µM) | 4 (≈ 5.45 µM) | 0.0312 (≈ 0.0425 µM) | 2 (≈ 2.73 µM) | 0.0156 (≈ 0.0213 µM) | 2 (≈ 2.73 µM) | 0.0312 (≈ 0.0425 µM) | 2 (≈ 2.73 µM) | 0.0079 (≈ 0.0108 µM) | 1 (≈ 1.36 µM) | 0.0079 (≈ 0.0108 µM) | 4 (≈ 5.45 µM) | 0.0312 (≈ 0.0425 µM) | 4 (≈ 5.45 µM) | 0.0156 (≈ 0.0213 µM) | MBC (Borrelia spielmanii [11]): 4 µg/mL (≈ 5.45 µM); MIC (Borrelia spielmanii [11]): 0.0156 µg/mL (≈ 0.0213 µM); MBC (Borrelia afzelii [12]): 2 µg/mL (≈ 2.73 µM); MIC (Borrelia afzelii [12]): 0.0312 µg/mL (≈ 0.0425 µM); MBC (Borrelia spielmanii [13]): 1 µg/mL (≈ 1.36 µM); MIC (Borrelia spielmanii [13]): 0.0312 µg/mL (≈ 0.0425 µM); MBC (Borrelia spielmanii [14]): 2 µg/mL (≈ 2.73 µM); MIC (Borrelia spielmanii [14]): 0.0079 µg/mL (≈ 0.0108 µM); MBC (Borrelia spielmanii [15]): 2 µg/mL (≈ 2.73 µM); MIC (Borrelia spielmanii [15]): 0.0312 µg/mL (≈ 0.0425 µM); MBC (Borrelia burgdorferi): 4 µg/mL (≈ 5.45 µM); MIC (Borrelia burgdorferi): 0.0312 µg/mL (≈ 0.0425 µM); MBC [16]: 4 µg/mL (≈ 5.45 µM); MIC [16]: 0.0312 µg/mL (≈ 0.0425 µM); MBC (Borrelia afzelii [17]): 2 µg/mL (≈ 2.73 µM); MIC (Borrelia afzelii [17]): 0.0312 µg/mL (≈ 0.0425 µM); MBC90 (Borrelia): 4 µg/mL (≈ 5.45 µM); MIC90 (Borrelia): 0.0312 µg/mL (≈ 0.0425 µM); MIC (Staphylococcus aureus): 0.25 µg/mL (≈ 0.341 µM)
